From ChEMBL document CHEMBL1817557, “Synthesis and biological evaluation of orally active hypolipidemic agents” (J Med Chem, 2011)
Converted amounts (≈) assume the structure as drawn.

Key:
[1] = Octanol-buffer partition coefficient, log P of the compound at pH 7.4 by HPLC; assay type: physicochemical
How it was run: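 Partition coefficient determined by HPLC in an octanol–buffer system at pH 7.4, 25 °C.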

[2] = Aqueous solubility of the compound in 0.1 M boric acid buffer at pH 9.0 after 4 hrs by HPLC method; assay type: physicochemical
Mus musculus [3] = assay: Hypolipidemic activity in Swiss albino mouse assessed as decrease in plasma triglyceride level at 50 mg/kg, po administered daily for 8 days measured on day 9 by spectrophotometry relative to control; assay type: functional; design: scale not given: the % may be the effect or the level left
How it was run: (§1)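 Male Swiss albino mice (moderately hypertriglyceridemic model) dosed by oral gavage at 50 mg/kg body weight once daily for 8 days; plasma triglyceride and total cholesterol measured. Percent change calculated relative to vehicle-treated control group; mean ± SE, n = 10 mice per group.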

Mus musculus [4] = assay: Hypolipidemic activity in Swiss albino mouse assessed as decrease in plasma total cholesterol level at 50 mg/kg, po administered daily for 8 days measured on day 9 by spectrophotometry relative to control; assay type: functional; design: scale not given: the % may be the effect or the level left; how it was run: as §1
[5] = Aqueous solubility of the compound in 0.1 M phosphate buffer at pH 5.2 after 4 hrs by HPLC method; assay type: physicochemical
[6] = Aqueous solubility of the compound in 0.2 M phosphate buffer at pH 7.4 after 4 hrs by HPLC method; assay type: physicochemical
Mus musculus [7] = assay: Hypolipidemic activity in Swiss albino mouse assessed as change in plasma total cholesterol level at 50 mg/kg, po administered daily for 8 days measured on day 9 by spectrophotometry relative to control; assay type: functional; how it was run: as §1
[8] = Aqueous solubility of the compound in 0.1 M citric acid buffer at pH 3.0 after 4 hrs by HPLC method; assay type: physicochemical; conditions: pH 3, 4 h
[9] = Aqueous solubility of the compound in 0.2 M hydrochloric acid buffer at pH 1.0 after 4 hrs by HPLC method; assay type: physicochemical

logD [1]	solubility at 4 h [2]	solubility at 4 h [5]	solubility at 4 h [6]	solubility [8]	solubility ([9]; buffer, pH 1, 4 h)	solubility at 4 h ([9]; 0.2 M hydrochloric acid buffer, pH 1)	Compound	Activity (Mus musculus [3])	Activity (Mus musculus [4])	Activity (Mus musculus [7])
5.43	22 ng/mL (≈ 49 nM)	1 ng/mL (≈ 2.23 nM)	1 ng/mL (≈ 2.23 nM)	–	–	–	CC(C)OC(=O)OC(C)OC(=O)C(C)(C)Oc1ccc(C(=O)c2ccc(Cl)cc2)cc1 (centres undefined)	47%	7.7%	–
4.7	1 ng/mL (≈ 2.31 nM)	1 ng/mL (≈ 2.31 nM)	2 ng/mL (≈ 4.62 nM)	–	–	–	CC(C)(C)C(=O)OCOC(=O)C(C)(C)Oc1ccc(C(=O)c2ccc(Cl)cc2)cc1	45%	9%	–
4.65	3 ng/mL (≈ 7.41 nM)	3 ng/mL (≈ 7.41 nM)	2 ng/mL (≈ 4.94 nM)	–	–	–	CC(=O)OC(C)OC(=O)C(C)(C)Oc1ccc(C(=O)c2ccc(Cl)cc2)cc1 (centres undefined)	33.1%	–	-3.5%
4.91	6 ng/mL (≈ 13.8 nM)	2 ng/mL (≈ 4.6 nM)	2 ng/mL (≈ 4.6 nM)	2 ng/mL (≈ 4.6 nM)	–	–	CC(C)OC(=O)OCOC(=O)C(C)(C)Oc1ccc(C(=O)c2ccc(Cl)cc2)cc1	33.1%	7.2%	–
3.5	4800 ng/mL (≈ 11100 nM)	38000 ng/mL (≈ 88000 nM)	1920 ng/mL (≈ 4450 nM)	15 ng/mL (≈ 34.7 nM)	5 ng/mL (≈ 11.6 nM)	–	CC(C)(Oc1ccc(C(=O)c2ccc(Cl)cc2)cc1)C(=O)OCCN1CCOCC1	27.6%	2.4%	–
4.35	4 ng/mL (≈ 9.28 nM)	3 ng/mL (≈ 6.96 nM)	2 ng/mL (≈ 4.64 nM)	2 ng/mL (≈ 4.64 nM)	–	230 ng/mL (≈ 534 nM)	Cc1oc(=O)oc1COC(=O)C(C)(C)Oc1ccc(C(=O)c2ccc(Cl)cc2)cc1	27.2%	11.2%	–
4.78	–	–	–	–	–	–	CC(C)OC(=O)C(C)(C)Oc1ccc(C(=O)c2ccc(Cl)cc2)cc1 [FENOFIBRATE]	48.6%	5.5%	–
